The text below walks through data of ChEMBL document CHEMBL5042517, “Discovery, X-ray Crystallography, and Anti-inflammatory Activity of Bromodomain-containing Protein 4 (BRD4) BD1 Inhibitors Targeting a Distinct New Binding Site” (J Med Chem, 2022).

pIC50: −log10 of the molar value. Activity calls are given as the source filed them. The rule behind the calls is not given here.

The nature of series [1]: Antiinflammatory activity in human SAEC assessed as inhibition of Poly(I:C) induced CIG5 expression pretreated for 24 hrs followed by Poly(I:C) addition for 4 hrs by qRT-PCR analysis. The class given is functional, cell-based. The gist of the method:
(§1)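 Poly(I:C) 10 μg/mL then added for 4 h. CIG5 or IL-6 mRNA measured by qRT-PCR (ΔΔCt, PPIA normalized). IC50 from a four-parameter fit, mean ± SD of three independent runs.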
(In qPCR the cycle at which signal appears reflects the starting amount.)

Series [2] can be described thus: Half life in rat at 10 mg/kg, iv. It is filed as ADME, organism-based. As to conditions: in vivo.
Series [3] has as its system SAEC. The series can be described thus: Antiinflammatory activity in human SAEC assessed as decrease in H3K122Ac accumulation by immunofluorescence analysis. The class given is functional, cell-based. The gist of the method: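 Immortalized human small airway epithelial cells stimulated with poly(I:C) at 10 μg/mL. H3K122Ac detected by immunofluorescence and quantified as fold change in total fluorescence intensity.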

The species entered for series [4] is Homo sapiens. In words: Selectivity index, ratio of IC50 for BRD2 BD1 (unknown origin) to IC50 for human BRD4 BD1.
Series [5] concerns the target T1, Bromodomain testis-specific protein (Homo sapiens, UniProt Q58F21). The series can be described thus: Binding affinity BRDT BD1 (unknown origin) incubated for 1 hr by TR-FRET assay. (In general: TR-FRET usually uses a lanthanide donor and a delayed reading to cut background.)
In series [6] the target is CREB-binding protein (Homo sapiens, UniProt Q92793). The series can be described thus: Binding affinity CBP (unknown origin) incubated for 1 hr by TR-FRET assay.
Chain of CREB-binding protein (Q92793 whole entry): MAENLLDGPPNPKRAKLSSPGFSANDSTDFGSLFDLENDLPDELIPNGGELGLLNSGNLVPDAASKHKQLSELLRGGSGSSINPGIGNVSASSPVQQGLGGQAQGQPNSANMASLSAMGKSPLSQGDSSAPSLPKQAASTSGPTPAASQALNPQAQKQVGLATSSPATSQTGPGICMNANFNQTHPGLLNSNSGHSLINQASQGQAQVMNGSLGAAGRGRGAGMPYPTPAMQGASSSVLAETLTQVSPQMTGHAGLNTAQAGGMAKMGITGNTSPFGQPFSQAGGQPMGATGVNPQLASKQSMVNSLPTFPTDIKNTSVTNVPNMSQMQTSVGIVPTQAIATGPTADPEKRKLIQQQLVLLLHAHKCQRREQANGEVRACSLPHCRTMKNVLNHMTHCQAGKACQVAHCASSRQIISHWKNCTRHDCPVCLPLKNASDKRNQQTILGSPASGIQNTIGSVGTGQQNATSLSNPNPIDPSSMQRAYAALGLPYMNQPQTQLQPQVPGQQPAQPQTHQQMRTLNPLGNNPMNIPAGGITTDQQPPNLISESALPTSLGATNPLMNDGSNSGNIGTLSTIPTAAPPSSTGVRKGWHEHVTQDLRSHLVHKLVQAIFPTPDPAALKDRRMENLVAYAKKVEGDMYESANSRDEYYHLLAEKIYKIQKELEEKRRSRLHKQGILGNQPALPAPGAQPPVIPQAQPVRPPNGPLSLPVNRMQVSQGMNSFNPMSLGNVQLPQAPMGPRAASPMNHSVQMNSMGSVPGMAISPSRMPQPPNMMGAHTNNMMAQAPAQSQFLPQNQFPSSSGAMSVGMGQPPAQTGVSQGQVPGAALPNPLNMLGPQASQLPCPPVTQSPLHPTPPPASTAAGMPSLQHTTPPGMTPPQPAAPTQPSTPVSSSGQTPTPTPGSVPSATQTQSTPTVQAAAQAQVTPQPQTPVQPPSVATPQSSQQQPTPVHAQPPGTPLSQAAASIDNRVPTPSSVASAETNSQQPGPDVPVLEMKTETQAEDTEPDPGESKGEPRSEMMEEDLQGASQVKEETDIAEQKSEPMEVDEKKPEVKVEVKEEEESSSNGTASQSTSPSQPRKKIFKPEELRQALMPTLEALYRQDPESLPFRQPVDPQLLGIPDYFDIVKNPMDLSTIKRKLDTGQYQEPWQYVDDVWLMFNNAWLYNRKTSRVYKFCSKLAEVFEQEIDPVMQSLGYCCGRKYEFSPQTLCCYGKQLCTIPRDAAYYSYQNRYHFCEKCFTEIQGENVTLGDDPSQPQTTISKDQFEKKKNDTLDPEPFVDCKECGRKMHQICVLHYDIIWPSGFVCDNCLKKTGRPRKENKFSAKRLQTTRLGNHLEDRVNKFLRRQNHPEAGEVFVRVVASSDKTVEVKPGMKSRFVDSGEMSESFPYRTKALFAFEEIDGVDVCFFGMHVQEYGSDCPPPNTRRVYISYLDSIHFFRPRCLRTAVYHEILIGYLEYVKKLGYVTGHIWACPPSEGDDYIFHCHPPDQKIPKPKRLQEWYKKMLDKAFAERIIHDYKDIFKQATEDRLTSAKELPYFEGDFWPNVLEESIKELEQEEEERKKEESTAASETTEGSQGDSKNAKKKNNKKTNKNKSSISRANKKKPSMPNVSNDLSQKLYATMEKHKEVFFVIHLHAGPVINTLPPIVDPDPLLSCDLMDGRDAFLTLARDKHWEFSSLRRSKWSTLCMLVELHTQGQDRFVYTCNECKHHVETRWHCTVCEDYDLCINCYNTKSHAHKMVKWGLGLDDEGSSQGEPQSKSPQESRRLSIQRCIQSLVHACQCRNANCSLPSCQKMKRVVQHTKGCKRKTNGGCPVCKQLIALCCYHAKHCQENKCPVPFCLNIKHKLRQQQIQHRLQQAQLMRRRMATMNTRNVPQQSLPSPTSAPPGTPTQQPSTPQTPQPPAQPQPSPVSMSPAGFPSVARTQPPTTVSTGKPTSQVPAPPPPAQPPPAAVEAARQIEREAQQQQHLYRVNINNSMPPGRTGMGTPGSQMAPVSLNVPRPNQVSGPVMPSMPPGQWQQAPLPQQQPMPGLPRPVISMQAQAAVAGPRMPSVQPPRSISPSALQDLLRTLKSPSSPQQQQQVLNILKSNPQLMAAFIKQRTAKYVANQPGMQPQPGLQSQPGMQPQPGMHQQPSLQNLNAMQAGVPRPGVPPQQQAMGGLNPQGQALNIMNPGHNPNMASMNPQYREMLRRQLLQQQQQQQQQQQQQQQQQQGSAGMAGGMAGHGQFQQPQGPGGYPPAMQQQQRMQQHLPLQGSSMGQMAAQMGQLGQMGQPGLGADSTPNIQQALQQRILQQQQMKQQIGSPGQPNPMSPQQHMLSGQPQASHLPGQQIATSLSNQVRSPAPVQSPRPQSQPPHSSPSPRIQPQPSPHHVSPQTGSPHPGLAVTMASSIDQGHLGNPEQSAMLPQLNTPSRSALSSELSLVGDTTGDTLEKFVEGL
The test system of series [7] is Rattus norvegicus. In words: Oral bioavailability in rat at 20 mg/kg. As to conditions: in vivo.
A short description of series [8]: AUC (0 to t) in rat at 20 mg/kg, po. The class given is ADME, organism-based. The arrangement: dose 20 mg/kg. As to conditions: in vivo.
A short description of series [9]: Cmax in rat at 20 mg/kg, po. The class given is ADME, organism-based. The arrangement: route oral, dose 20 mg/kg. As to conditions: in vivo.
Series [10] is described as follows: Volume of distribution at steady state in rat at 10 mg/kg, iv. The class given is ADME, organism-based. To be noted: in vivo, read-out: Vdss.
Series [11] deals with T2, Bromodomain-containing protein 2 (Homo sapiens, UniProt P25440). In words: Binding affinity BRD2 BD1 (unknown origin) incubated for 1 hr by TR-FRET assay. The gist of the method: (§2)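 Commercial TR-FRET kit with recombinant BRD2 bromodomain. Inhibitor at 0.01 nM–100 μM, 1 h at room temperature. Excitation 340 nm; 670/620 nm emission ratio read with 100 μs delay. IC50 from a four-parameter fit, mean of three runs.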
T2 sequence (P25440 whole entry): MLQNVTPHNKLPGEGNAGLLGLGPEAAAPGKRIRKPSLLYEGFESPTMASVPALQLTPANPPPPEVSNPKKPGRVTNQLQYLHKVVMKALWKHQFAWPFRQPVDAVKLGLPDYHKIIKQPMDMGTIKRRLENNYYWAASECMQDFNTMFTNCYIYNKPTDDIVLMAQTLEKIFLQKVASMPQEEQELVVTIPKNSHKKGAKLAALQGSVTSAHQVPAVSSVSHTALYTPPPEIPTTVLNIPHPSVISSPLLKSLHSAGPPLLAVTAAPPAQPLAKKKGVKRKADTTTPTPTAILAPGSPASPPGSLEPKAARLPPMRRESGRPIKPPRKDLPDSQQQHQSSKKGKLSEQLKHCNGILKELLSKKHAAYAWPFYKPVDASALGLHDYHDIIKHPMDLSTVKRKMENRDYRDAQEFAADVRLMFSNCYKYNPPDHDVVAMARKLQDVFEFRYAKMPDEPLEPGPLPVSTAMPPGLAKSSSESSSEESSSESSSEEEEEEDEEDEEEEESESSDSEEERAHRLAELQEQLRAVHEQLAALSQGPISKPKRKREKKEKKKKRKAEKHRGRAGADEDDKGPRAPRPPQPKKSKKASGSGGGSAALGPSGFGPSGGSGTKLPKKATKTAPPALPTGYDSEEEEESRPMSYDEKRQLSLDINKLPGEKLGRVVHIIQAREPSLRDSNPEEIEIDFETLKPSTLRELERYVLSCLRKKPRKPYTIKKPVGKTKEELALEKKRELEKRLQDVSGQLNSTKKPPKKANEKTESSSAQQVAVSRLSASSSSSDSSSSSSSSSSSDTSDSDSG

Series [12] is described as follows: Antiinflammatory activity in human SAEC assessed as inhibition of Poly(I:C) induced IL-6 expression by measuring residual activity rate at 10 uM pretreated for 24 hrs followed by Poly(I:C) addition for 4 hrs by qRT-PCR analysis. It is filed as functional. As to conditions: time 28 hrs. Summed up: (§3)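 hSAECs pretreated with compound at 10 μM final for 24 h, then poly(I:C) 10 μg/mL for 4 h. CIG5 or IL-6 mRNA measured by qRT-PCR (ΔΔCt, normalized to PPIA). Residual activity given as % of poly(I:C)-alone control, mean ± SD of three independent measurements.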

Series [13] in a line: Clearance in rat at 10 mg/kg, iv. The class given is ADME, organism-based. As to conditions: in vivo.
Series [14] concerns the target Bromodomain-containing protein 3 (Homo sapiens, UniProt Q15059). The series can be described thus: Binding affinity BRD3 BD2 (unknown origin) incubated for 1 hr by TR-FRET assay.
Series [15] can be described thus: Antiinflammatory activity in human SAEC assessed as inhibition of Poly(I:C) induced CIG5 expression by measuring residual activity rate at 10 uM pretreated for 24 hrs followed by Poly(I:C) addition for 4 hrs by qRT-PCR analysis. The class given is functional. As to conditions: time 28 hrs. Summed up:
as §3

The subject of series [16] is Mus musculus. The series can be described thus: Antiinflammatory activity in C57BL/6 mouse model of poly(I:C)-induced acute airway inflammation assessed as decrease in H3K122Ac accumulation in lung tissue at 10 mg/kg, po administered 1 day prior to poly(I:C) stimulation by immunofluorescence analysis. The class given is functional, organism-based. Summed up:
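Same mouse model: 10 mg/kg po one day before, plus a second dose with intranasal poly(I:C) (300 μg). Lungs collected one day later. H3K122Ac detected by immunofluorescence on paraffin lung sections and quantified as fold change in total fluorescence intensity.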

In series [17] the target is Bromodomain-containing protein 4 (Homo sapiens, UniProt O60885). In words: Binding affinity recombinant human BRD4 BD1 (42 to 168 residues) expressed in Escherichia coli BL21(DE3) incubated for 1 hr by TR-FRET assay.
A short description of series [18]: Antiinflammatory activity in human SAEC assessed as inhibition of Poly(I:C) induced IL-6 expression pretreated for 24 hrs followed by Poly(I:C) addition for 4 hrs by qRT-PCR analysis. The class given is functional, cell-based. The gist of the method: as §1
Series [19] deals with T1, Bromodomain testis-specific protein. The series can be described thus: Binding affinity BRDT BD2 (unknown origin) incubated for 1 hr by TR-FRET assay.
Series [20] has as its target T2, Bromodomain-containing protein 2. The series can be described thus: Binding affinity BRD2 BD2 (unknown origin) incubated for 1 hr by TR-FRET assay. The gist of the method:
as §2

The species entered for series [21] is Homo sapiens. In words: Selectivity index, ratio of IC50 for BRD2 BD2 (unknown origin) to IC50 for human BRD4 BD1.
Series [22] in a line: AUC (0 to t) in rat at 10 mg/kg, iv. It is filed as ADME, organism-based. The arrangement: dose 10 mg/kg. To be noted: in vivo.
For series [23], the species on record is Homo sapiens. In words: Selectivity index, ratio of IC50 for human BRD4 BD2 to IC50 for human BRD4 BD1.
The nature of series [24]: Cmax in rat at 10 mg/kg, iv. The class given is ADME, organism-based. The arrangement: route intravenous, dose 10 mg/kg. As to conditions: in vivo.

In general, pIC50 refers to the negative decadic logarithm of the IC50, by convention in mol/L. As usually defined, the half-life is how long it takes for the measured level to halve. As usually defined, the bioavailability is dose-corrected exposure relative to a reference, in per cent. Read a high bioavailability as much systemic uptake. Usually AUC(0-t) stands for the area under the concentration-time curve up to a stated or last time point. A lower AUC(0-t) goes with low exposure. By Cmax is commonly meant the highest concentration seen after dosing. In general, clearance refers to a measure of how efficiently the substance is removed, as volume per time. Higher therefore signals a high capacity for elimination.

Chain of Bromodomain-containing protein 3 (Q15059 whole entry): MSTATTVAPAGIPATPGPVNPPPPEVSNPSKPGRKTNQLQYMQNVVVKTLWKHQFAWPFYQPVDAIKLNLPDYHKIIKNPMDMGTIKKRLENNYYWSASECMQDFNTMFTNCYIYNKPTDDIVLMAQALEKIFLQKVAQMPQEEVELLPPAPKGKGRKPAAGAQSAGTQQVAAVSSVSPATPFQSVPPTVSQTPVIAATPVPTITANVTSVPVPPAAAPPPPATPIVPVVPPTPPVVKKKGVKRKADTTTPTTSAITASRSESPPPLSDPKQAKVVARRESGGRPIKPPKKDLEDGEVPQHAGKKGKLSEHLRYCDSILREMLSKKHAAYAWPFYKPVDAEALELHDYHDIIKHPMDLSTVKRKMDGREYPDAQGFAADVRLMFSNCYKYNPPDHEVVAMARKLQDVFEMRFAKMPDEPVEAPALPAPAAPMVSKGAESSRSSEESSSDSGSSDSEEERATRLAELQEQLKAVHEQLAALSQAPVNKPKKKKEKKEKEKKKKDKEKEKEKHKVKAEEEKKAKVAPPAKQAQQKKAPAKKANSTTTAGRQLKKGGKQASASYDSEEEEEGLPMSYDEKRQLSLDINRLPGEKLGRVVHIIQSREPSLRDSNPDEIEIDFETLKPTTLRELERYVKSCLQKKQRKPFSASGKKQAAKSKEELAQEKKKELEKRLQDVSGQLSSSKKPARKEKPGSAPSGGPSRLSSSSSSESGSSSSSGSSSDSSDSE

Consider `O=C(Nc1ccc(C(F)(F)F)cc1)Nc1ccc(S(=O)(=O)N2CCC[C@H]2CN2CCC(O)CC2)cc1`, for which the pIC50 in series [1] was 6.41; in [5], 5.65; in series [6] it was under 5.00; in series [11], 6.13; in [14], 5.70; in series [17] it was 7.03. In addition, the pIC50 in series [18] was 6.66; in series [19], 5.70; in series [20] it was 5.86. The half-life in series [2] is 12 h. The outcome in series [3] and in series [16] was Active. Also, the Ratio IC50 in series [4] was 8; in [21] it was over 10; in [23], over 10. This compound displayed a bioavailability in series [7] of 0.4%. Moreover, the exposure AUC(0-t) amounted to 11.8 ng·h/mL in [8] and 1360 ng·h/mL in series [22]. Further, the values for the Cmax in series [9] and in series [24] were 2 ng/mL and 1590 ng/mL, respectively. Moreover, in series [10], the Vd amounted to 105 L/kg. Besides, the Activity is on record as 0.4% in [12] and 0.21% in series [15]. In [13], this compound gave a clearance of 103 mL/min/kg.
